Experimental data reported in ChEMBL document CHEMBL1140297, “Discovery of novel and potent small-molecule inhibitors of NO and cytokine production as antisepsis agents: synthesis and biological activity of alkyl 6-(N-substituted sulfamoyl)cyclohex-1-ene-1-carboxylate” (J Med Chem, 2005).
Calls of active or inactive are those of the source. No cut-off for these calls is given here.

Key:
RAW264.7 [1] = assay: Inhibition of LPS-induced IL6 production in mouse RAW264.7 cells by ELISA; assay type: functional, cell-based
Outline: (§1)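 RAW264.7 cells (grown in RPMI1640 with 10% heat-inactivated FBS) were seeded at 1 × 10⁵ cells/well and left overnight. They were then stimulated with 10 ng/mL LPS (E. coli O111:B4) plus a range of compound concentrations for 20 h at 37 °C in phenol red-free RPMI1640 with 1% FBS. TNF-α and IL-6 in the supernatant were measured by ELISA.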

RAW264.7 [2] = assay: Inhibition of LPS-induced TNFalpha production in mouse RAW264.7 cells by ELISA; assay type: functional, cell-based; outline: as §1
RAW264.7 [3] = assay: Inhibition of LPS-induced nitric oxide production in mouse RAW264.7 cells; assay type: functional, cell-based
Outline: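 RAW264.7 macrophages were plated at 1 × 10⁵ cells/well and cultured overnight. Cells were exposed to 10 ng/mL LPS with graded compound concentrations for 20 h at 37 °C, 5% CO₂, in phenol red-free RPMI1640 containing 1% heat-inactivated FBS. Supernatant nitrite was read fluorometrically with DAN followed by NaOH (ex 355/em 460 nm). IC50 is the concentration halving NO versus control; mean ± SD of two or three experiments.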

Mus musculus [4] = assay: Suppression of serum IL1-beta level in LPS-challenged BALB/c mouse endotoxin shock model at 0.1 to 3 mg/kg, iv; assay type: functional, organism-based
Outline: (§2)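 Female BALB/c mice (6-week-old) received compound iv at 0.1–3 mg/kg in 10% glucuronylglucosyl-β-cyclodextrin, 1 h before LPS 7 mg/kg ip. Serum was collected at 1 h for TNF-α, 2 h for IL-6 and 6 h for IL-1β, then assayed by ELISA. n = 8 mice; means ± SE; one-tailed Williams or Shirley-Williams test versus vehicle.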

Mus musculus [5] = assay: Survival of LPS-challenged intravenously dosed BALB/c mouse endotoxin shock model; assay type: functional; conditions: iv
Outline: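 Female BALB/c mice (6-week-old, 15-21 g), acclimated at least one week. Compound dissolved in 10% (w/v) glucuronylglucosyl-β-cyclodextrin sodium salt, given iv at 0.3-3 mg/kg 1 h before lethal LPS (E. coli O111:B4, 7 mg/kg ip, in saline). Survival recorded for 7 days; 10 mice per group; Tarone's test with simple closed step-down method vs vehicle; ED50 as minimum effective dose.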

Mus musculus [6] = assay: Suppression of serum TNF-alpha level in LPS-challenged BALB/c mouse endotoxin shock model at 0.1 to 3 mg/kg, iv; assay type: functional, organism-based; outline: as §2
Mus musculus [7] = assay: Suppression of serum nitric oxide level in LPS-challenged BALB/c mouse endotoxin shock model at 0.1 to 3 mg/kg, iv; assay type: functional, organism-based
Outline: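 Female BALB/c mice were dosed iv at 0.1–3 mg/kg (10% glucuronylglucosyl-β-cyclodextrin vehicle) 1 h before LPS 7 mg/kg ip. Serum was taken at 6 h. Nitrate was reduced to nitrite with Aspergillus nitrate reductase and β-NADPH for 20 min, then read with DAN/HCl and NaOH fluorescence (ex 355/em 460 nm) against a sodium nitrite standard curve. n = 8 mice; means ± SE.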

Mus musculus [8] = assay: Suppression of serum IL6 level in LPS-challenged BALB/c mouse endotoxin shock model at 0.1 to 3 mg/kg, iv; assay type: functional, organism-based; outline: as §2
Mus musculus [9] = assay: Survival of LPS-challenged BALB/c mouse endotoxin shock model at 3 mg/kg, iv; assay type: functional, organism-based; set-up: dose 3 mg/kg
Outline: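 Female BALB/c mice (6-week-old, acclimated at least 1 week) were given compound iv in 10% glucuronylglucosyl-β-cyclodextrin 1 h before a lethal LPS challenge (7 mg/kg ip). Survival was recorded for 7 days, with 10 mice per group. Survival was analysed by Tarone's test with a closed step-down method versus vehicle.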

Compound	IC50 (RAW264.7 [3])	also measured
CCOC(=O)C1=CCCCC1S(=O)(=O)Nc1ccc(Cl)cc1F (stereo unspecified)	160 nM	IC50 (RAW264.7 [1]): 170 nM; IC50 (RAW264.7 [2]): 230 nM
CCOC(=O)C1=CCCCC1S(=O)(=O)Nc1ccc(Cl)cc1 (stereo unspecified)	400 nM	–
CCOC(=O)C1=CCCCC1S(=O)(=O)Nc1ccccc1CC (stereo unspecified)	130 nM	–
CCOC(=O)C1=CCCCC1S(=O)(=O)Nc1cc(F)c(F)cc1F (stereo unspecified)	30 nM	–
O=C(OCCO)C1=CCCCC1S(=O)(=O)Nc1ccc(F)cc1F (stereo unspecified)	330 nM	–
CCOC(=O)C1=CCCCC1S(=O)(=O)Nc1ccccc1 (stereo unspecified)	260 nM	–
CCOC(=O)c1ccccc1S(=O)(=O)Nc1ccc(F)cc1Cl	> 10000 nM	–
CCOC(=O)C1=CCCCC1S(=O)(=O)Nc1ccccc1C(=O)OC (stereo unspecified)	1100 nM	–
CCOC(=O)C1=C(S(=O)(=O)Nc2ccc(F)cc2)CCCC1	1400 nM	–
CCOC(=O)C1=CCCC[C@@H]1S(=O)(=O)Nc1ccc(F)cc1Cl	640 nM	IC50 (RAW264.7 [1]): 480 nM; IC50 (RAW264.7 [2]): 740 nM
CCOC(=O)C1=C(S(=O)(=O)Nc2ccccc2)CCCC1	> 8200 nM	–
CCCCOC(=O)C1=CCCCC1S(=O)(=O)Nc1ccc(F)cc1F (stereo unspecified)	140 nM	–
O=C1C2=C(CCCC2)S(=O)(=O)N1c1ccc(F)cc1	4100 nM	–
CCOC(=O)C1=CCCCC1S(=O)(=O)Nc1cccc(F)c1F (stereo unspecified)	140 nM	–
CCOC(=O)C1=CCCC[C@H]1S(=O)(=O)Nc1ccc(F)cc1Cl [RESATORVID]	1.8 nM	IC50 (RAW264.7 [1]): 1.3 nM; Activity (Mus musculus [4]): Active; IC50 (RAW264.7 [2]): 1.9 nM; ED50 (Mus musculus [5]): 0.3 mg/kg; Activity (Mus musculus [6]): Active; Activity (Mus musculus [7]): Active; Activity (Mus musculus [8]): Active; Activity (Mus musculus [9]): Active

Further lines, with some results ahead:

IC50 (RAW264.7 [3])	Compound	also measured
3.2 nM	CCOC(=O)C1=CCCCC1S(=O)(=O)Nc1ccc(F)cc1Cl (stereo unspecified)	IC50 (RAW264.7 [1]): 2.5 nM; IC50 (RAW264.7 [2]): 3.4 nM
41 nM	CCOC(=O)C1=CCCCC1S(=O)(=O)Nc1ccc(C)cc1Cl (stereo unspecified)	–
> 10000 nM	CCOC(=O)C1=CCCCC1S(=O)(=O)Nc1nncs1 (stereo unspecified)	–
57 nM	COC(=O)C1=CCCCC1S(=O)(=O)Nc1ccc(F)cc1F (stereo unspecified)	–
66 nM	CCOC(=O)C1=CCCCC1S(=O)(=O)Nc1cccc(Cl)c1 (stereo unspecified)	–
20 nM	CCOC(=O)C1=CCCCC1S(=O)(=O)Nc1ccc(Cl)cc1Cl (stereo unspecified)	–
160 nM	CCOC(=O)C1=CCCCC1S(=O)(=O)Nc1c(F)cccc1F (stereo unspecified)	–
29 nM	CCCOC(=O)C1=CCCCC1S(=O)(=O)Nc1ccc(F)cc1F (stereo unspecified)	–
12 nM	CCOC(=O)C1=CCCCC1S(=O)(=O)Nc1ccccc1Cl (stereo unspecified)	–
150 nM	CCOC(=O)C1=CCCCC1S(=O)(=O)Nc1cccc(F)c1 (stereo unspecified)	–
49 nM	CC(C)COC(=O)C1=CCCCC1S(=O)(=O)Nc1ccc(F)cc1F (stereo unspecified)	–
110 nM	CCOC(=O)C1=CCCC1S(=O)(=O)Nc1ccc(F)cc1Cl (stereo unspecified)	–
240 nM	CCOC(=O)C1=CCCCCC1S(=O)(=O)Nc1ccc(F)cc1Cl (stereo unspecified)	–
16 nM	CCOC(=O)C1=CCCCC1S(=O)(=O)Nc1ccc(F)cc1F (stereo unspecified)	–
2600 nM	C/C=C(\C(=O)OCC)C(CCC)S(=O)(=O)Nc1ccc(F)cc1Cl (stereo unspecified)	–
1600 nM	CCOC(=O)C1=CCCCC1S(=O)(=O)Nc1ccc(C#N)cc1Cl (stereo unspecified)	–
110 nM	CCOC(=O)C1=CCCCC1S(=O)(=O)Nc1ccc(F)cc1 (stereo unspecified)	–
1700 nM	CCOC(=O)C1=C(S(=O)(=O)Nc2ccc(Cl)cc2F)CCCC1	–
230 nM	CCOC(=O)C1=CCCCC1S(=O)(=O)N(C)c1ccc(Cl)cc1F (stereo unspecified)	–
> 10000 nM	CCOC(=O)C1=CCCCC1S(=O)(=O)Nc1nccs1 (stereo unspecified)	–
110 nM	CC(C)OC(=O)C1=CCCCC1S(=O)(=O)Nc1ccc(F)cc1F (stereo unspecified)	–
75 nM	CCOC(=O)C1=CCCCC1S(=O)(=O)Nc1ccccc1F (stereo unspecified)	–
